Results: ChEMBL document CHEMBL4184296, “Novel inhibitors of Staphylococcus aureus RnpA that synergize with mupirocin” (Bioorg Med Chem Lett, 2018)
≈ marks a conversion by molar mass, not a printed value.

Tests used:
[1] = target: T1, Ribonuclease P protein component (Staphylococcus aureus, UniProt P0A0H5); experiment: Inhibition of Staphylococcus aureus RnpA-mediated mRNA degradation after 15 to 30 mins by ethidium bromide staining based agarose gel electrophoresis
T1 sequence (P0A0H5 whole entry): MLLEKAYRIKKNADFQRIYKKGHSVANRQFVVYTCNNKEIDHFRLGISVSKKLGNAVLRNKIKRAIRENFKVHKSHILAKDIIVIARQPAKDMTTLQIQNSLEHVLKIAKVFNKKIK
Outline: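 Recombinant S. aureus RnpA (≥97% purity) tested for inhibition of in vitro mRNA degradation.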

[2] = Inhibition of Staphylococcus aureus RnpA/RnpB-mediated tRNA cleavage after 15 mins by ethidium bromide staining based polyacrylamide gel electrophoresis
Outline: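 RNase P reconstituted from equimolar S. aureus RnpA and rnpB; inhibition of in vitro tRNA maturation (cleavage) measured.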

[3] = tested on: Staphylococcus aureus; experiment: Antibacterial activity against Staphylococcus aureus UAMS-1 after 18 hrs by Mueller-Hinton broth analysis; format: functional; conditions: UAMS-1, 18 h
Outline: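 S. aureus UAMS-1, a methicillin-sensitive osteomyelitis clinical isolate, tested by CLSI broth method in 96-well format. MIC taken as the lowest compound concentration with no visible growth.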

[4] = tested on: HepG2; experiment: Cytotoxicity against human HepG2 cells assessed as reduction in cell viability after 24 hrs by MTT assay; format: cell-based; conditions: hepg2, 24 h
Outline: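 Human HepG2 hepatocytes; overt cytotoxicity measured by MTT method. Value reported as the lowest concentration causing cytotoxicity.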

[5] = tested on: Staphylococcus aureus; experiment: Potentiation of mupirocin-induced antibacterial activity against Staphylococcus aureus UAMS-1 assessed as fractional inhibitory concentration index at 4 ug/ml by checkerboard assay; format: functional
Outline: (§1)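 Checkerboard assay: wells seeded with 1 × 10^5 CFU ml-1 S. aureus UAMS-1. Test compound in 2-fold steps (0, 0.5, 1, 2, 4, 8, 16, 32 µg/mL) crossed with mupirocin (0, 0.03125, 0.0625, 0.125 µg/mL). Plates incubated 18 h at 37 °C, then growth read. FICI = (MIC compound combined / MIC alone) + (MIC mupirocin combined / MIC mupirocin alone).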

[6] = tested on: Staphylococcus aureus; experiment: Potentiation of mupirocin-induced antibacterial activity against Staphylococcus aureus UAMS-1 assessed as mupirocin MIC at 8 ug/ml by checkerboard assay (reference value: 0.125 microg/ml); format: functional; outline: as §1
[7] = tested on: Staphylococcus aureus; experiment: Potentiation of mupirocin-induced antibacterial activity against Staphylococcus aureus UAMS-1 assessed as fractional inhibitory concentration index at 0.5 ug/ml by checkerboard assay; format: functional; outline: as §1
[8] = tested on: Staphylococcus aureus; experiment: Potentiation of mupirocin-induced antibacterial activity against Staphylococcus aureus UAMS-1 assessed as fractional inhibitory concentration index at 8 ug/ml by checkerboard assay; format: functional; outline: as §1
[9] = tested on: Staphylococcus aureus; experiment: Potentiation of mupirocin-induced antibacterial activity against Staphylococcus aureus UAMS-1 assessed as fractional inhibitory concentration index at 16 ug/ml by checkerboard assay; format: functional; outline: as §1
[10] = tested on: Staphylococcus aureus; experiment: Potentiation of mupirocin-induced antibacterial activity against Staphylococcus aureus UAMS-1 assessed as mupirocin MIC at 4 ug/ml by checkerboard assay (reference value: 0.125 microg/ml); format: functional; outline: as §1
[11] = tested on: Staphylococcus aureus; experiment: Potentiation of mupirocin-induced antibacterial activity against Staphylococcus aureus UAMS-1 assessed as mupirocin MIC at 2 ug/ml by checkerboard assay (reference value: 0.125 microg/ml); format: functional; outline: as §1
[12] = tested on: Staphylococcus aureus; experiment: Potentiation of mupirocin-induced antibacterial activity against Staphylococcus aureus UAMS-1 assessed as mupirocin MIC at 1 ug/ml by checkerboard assay (reference value: 0.125 microg/ml); format: functional; outline: as §1
[13] = tested on: Staphylococcus aureus; experiment: Potentiation of mupirocin-induced antibacterial activity against Staphylococcus aureus UAMS-1 assessed as fractional inhibitory concentration index at 1 ug/ml by checkerboard assay; format: functional; outline: as §1

CC(C)c1ccc(OCC(=O)NNC(=S)NC(=O)c2ccc(-c3ccccc3)o2)cc1
IC50 [1]: 40 µM
IC50 [2]: 50 µM
MIC [3]: 64 µg/mL (≈ 146 µM)
MTC [4]: 64 µg/mL

CC(C)c1ccc(OCC(=O)NNC(=S)NC(=O)c2cc3ccccc3o2)cc1
IC50 [2]: 1 µM
fractional inhibitory concentration index (FICI) [5]: 0.25
MIC [6]: 0.0312 µg/mL
MIC [3]: 32 µg/mL (≈ 77.8 µM)
fractional inhibitory concentration index (FICI) [7]: 0.508
MTC [4]: > 128 µg/mL

Cc1cc(/C=C(/C#N)C(=O)Nc2cccc(Br)c2)c(C)n1-c1ccc(C(=O)O)cc1
IC50 [1]: 100 µM
IC50 [2]: 175 µM
MIC [3]: 32 µg/mL (≈ 68.9 µM)
MTC [4]: 25 µg/mL

CC(C)c1ccc(OCC(=O)NNC(=S)NC(=O)Cc2ccco2)cc1
IC50 [1]: 25 µM
MTC [4]: 32 µg/mL

CC(C)c1ccc(OCC(=O)NNC(=S)NC(=O)c2cc3cc(F)ccc3[nH]2)cc1
IC50 [1]: < 50 µM
IC50 [2]: < 50 µM
MTC [4]: 256 µg/mL

CC(C)c1ccc(OCC(=O)NNC(=S)NC(=O)c2ccccc2)cc1
IC50 [1]: > 500 µM
IC50 [2]: 350 µM
MIC [3]: 64 µg/mL (≈ 172 µM)
MTC [4]: 512 µg/mL

CC(C)c1ccc(OCC(=O)NNC(=S)NC(=O)c2cc3ccccc3s2)cc1
IC50 [2]: 100 µM
MTC [4]: 512 µg/mL

CC(C)c1ccc(OCC(=O)NNC(=S)NC(=O)c2cccs2)cc1
IC50 [1]: 250 µM
IC50 [2]: 25 µM
MIC [3]: 64 µg/mL (≈ 170 µM)
MTC [4]: > 256 µg/mL

CC(C)c1ccc(OCC(=O)NNC(=S)NC(=O)c2cc3ccccc3n2C)cc1
IC50 [2]: 50 µM
MTC [4]: > 256 µg/mL

CC(C)c1ccc(OCC(=O)NNC(=S)NC(=O)c2ccccn2)cc1
IC50 [2]: 1 µM
MIC [6]: 0.0625 µg/mL
fractional inhibitory concentration index (FICI) [7]: 0.516
fractional inhibitory concentration index (FICI) [8]: 0.5
MTC [4]: > 128 µg/mL
fractional inhibitory concentration index (FICI) [9]: 0.625

Cc1ccc(C(=O)NC(=S)NNC(=O)COc2ccc(C(C)C)cc2)o1
IC50 [2]: 105 µM
MIC [10]: 0.0312 µg/mL
fractional inhibitory concentration index (FICI) [5]: 0.5
fractional inhibitory concentration index (FICI) [7]: 0.53
MTC [4]: > 128 µg/mL

CC(C)c1ccc(OCC(=O)NNC(=S)NC(=O)c2ccc(Br)o2)cc1
IC50 [2]: 40 µM
MIC [11]: 0.0625 µg/mL
fractional inhibitory concentration index (FICI) [7]: 0.516
fractional inhibitory concentration index (FICI) [8]: 0.375
MTC [4]: > 128 µg/mL

Cc1ccoc1C(=O)NC(=S)NNC(=O)COc1ccc(C(C)C)cc1
IC50 [2]: 150 µM
MTC [4]: > 128 µg/mL

CC(C)c1ccc(OCC(=O)NNC(=S)NC(=O)c2cc3cc(Cl)ccc3[nH]2)cc1
IC50 [2]: 100 µM
MTC [4]: 256 µg/mL

CC(C)c1ccc(OCC(=O)NNC(=S)NC(=O)c2ccno2)cc1
IC50 [2]: > 500 µM
MTC [4]: > 128 µg/mL

CC(C)c1ccc(OCC(=O)NNC(=S)NC(=O)c2nc3ccccc3[nH]2)cc1
IC50 [2]: 90 µM
MTC [4]: 512 µg/mL

CC(C)c1ccc(OCC(=O)NNC(=S)NC(=O)c2cc3ccccc3[nH]2)cc1
MIC [12]: 0.0625 µg/mL
IC50 [2]: 0.5 µM
fractional inhibitory concentration index (FICI) [13]: 0.56
MTC [4]: > 256 µg/mL

CC(C)c1ccc(OCC(=O)NNC(=S)NC(=O)c2ccncc2)cc1
IC50 [2]: 150 µM
MTC [4]: > 512 µg/mL

CC(C)c1ccc(OCC(=O)NNC(=S)NC(=O)c2cnco2)cc1
IC50 [2]: 50 µM
MTC [4]: 64 µg/mL

CC(C)c1ccc(OCC(=O)NNC(=S)NC(=O)c2ccco2)cc1
IC50 [2]: 140 µM
MIC [10]: 0.0625 µg/mL
fractional inhibitory concentration index (FICI) [5]: 0.49
MIC [3]: 16 µg/mL (≈ 44.3 µM)
MTC [4]: > 128 µg/mL

COc1ccc2[nH]c(C(=O)NC(=S)NNC(=O)COc3ccc(C(C)C)cc3)cc2c1
MTC [4]: 32 µg/mL

CC(C)c1ccc(OCC(=O)NNC(=S)NC(=O)c2cc3ccc(Cl)cc3[nH]2)cc1
IC50 [2]: < 50 µM
MTC [4]: 32 µg/mL

CC(C)c1ccc(OCC(=O)NNC(=S)NC(=O)c2coc3ccccc23)cc1
IC50 [1]: > 250 µM
IC50 [2]: 25 µM
MIC [3]: 128 µg/mL (≈ 311 µM)
MTC [4]: 128 µg/mL

CC(C)c1ccc(OCC(=O)NNC(=S)NC(=O)c2ccoc2)cc1
IC50 [1]: 250 µM
IC50 [2]: 150 µM
MTC [4]: 16 µg/mL

CC(C)c1ccc(OCC(=O)NNC(=S)NC(=O)/C=C/c2ccco2)cc1
IC50 [2]: 32 µM
MTC [4]: > 256 µg/mL

CC(C)c1ccc(OCC(=O)NNC(=S)NC(=O)c2cccnc2)cc1
IC50 [2]: 160 µM
MTC [4]: > 256 µg/mL

CC(C)c1ccc(OCC(=O)NNC(=S)NC(=O)/C=C/c2cc3ccccc3o2)cc1
IC50 [2]: 26 µM
MIC [3]: > 256 µg/mL
MTC [4]: 256 µg/mL

CC(C)c1ccc(OCC(=O)NNC(=S)NC(=O)c2c[nH]c3ccccc23)cc1
IC50 [2]: 90 µM
MIC [6]: 0.0625 µg/mL
fractional inhibitory concentration index (FICI) [8]: 0.5
MTC [4]: > 128 µg/mL

COc1ccc2cc(C(=O)NC(=S)NNC(=O)COc3ccc(C(C)C)cc3)[nH]c2c1
IC50 [1]: 50 µM
MIC [3]: > 256 µg/mL
MTC [4]: > 512 µg/mL

CC(C)c1ccc(OCC(=O)NNC(=S)NC(=O)c2ccc[nH]2)cc1
IC50 [1]: > 250 µM
IC50 [2]: 25 µM
MIC [3]: 16 µg/mL (≈ 44.4 µM)
MTC [4]: 16 µg/mL

CC(C)c1ccc(OCC(=O)NNC(=S)NC(=O)c2ccsc2)cc1
IC50 [2]: 395 µM
MTC [4]: > 256 µg/mL
